Results published in ChEMBL document CHEMBL3774334, “New cytotoxic neo-clerodane diterpenoids from Scutellaria strigillosa” (Bioorg Med Chem Lett, 2016).

What was measured:
Format in all cases: functional, cell-based
MCF7 = assay: Cytotoxicity against human MCF7 cells assessed as growth inhibition after 72 hrs by MTT assay; conditions: MCF7, 72 h
Method in brief: (§1)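 MTT read-out of cell growth, method as in an earlier report. IC50 is the concentration giving 50% inhibition of cell growth. Etoposide and cisplatin were run as positive controls.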

HT-29 = assay: Cytotoxicity against human HT-29 cells assessed as growth inhibition after 72 hrs by MTT assay; conditions: HT-29, 72 h; method in brief: as §1
[1] = Cytotoxicity against human HONE1 cells assessed as growth inhibition after 72 hrs by MTT assay; conditions: HONE1, 72 h; method in brief: as §1
P388 = assay: Cytotoxicity against mouse P388 cells assessed as growth inhibition after 72 hrs by MTT assay; conditions: P388, 72 h; method in brief: as §1

| SMILES | IC50 (MCF7) [µM] | IC50 (HT-29) [µM] | IC50 [1] [µM] | IC50 (P388) [µM] |
| --- | --- | --- | --- | --- |
| CC(=O)O[C@H]1[C@H](OC(C)=O)[C@]2(C)O[C@]3(COC(=O)C3)C[C@H](OC(=O)c3ccccc3)[C@]2(C)[C@H]2CCC=C(C)[C@]12C | 6 | 4.1 | 4.2 | 5.2 |
| CC1=CCC[C@H]2[C@@]1(C)[C@@H](OC(=O)c1ccccc1)[C@H](OC(=O)C(O)C(C)C)[C@](C)(O)[C@]2(C)/C=C/C1=CC(=O)OC1 (stereo partly specified) | 7.7 | 6.4 | 3.9 | 7.1 |
| CC1=CCC[C@H]2[C@@]1(C)[C@@H](OC(=O)c1cccnc1)[C@H](OC(=O)c1ccccc1)[C@]1(C)O[C@]3(COC(=O)C3)C[C@H](OC(=O)c3cccnc3)[C@]21C | 5.7 | 4.7 | 3.5 | 5.8 |
| COc1cc([C@@H]2c3cc4c(cc3[C@@H](O[C@@H]3O[C@@H]5CO[C@@H](C)O[C@H]5[C@H](O)[C@H]3O)[C@H]3COC(=O)[C@H]23)OCO4)cc(OC)c1O [ETOPOSIDE] | 2.2 | 2 | 1.2 | 1.3 |
